From ChEMBL document CHEMBL1212805, “Evaluation of WLBU2 peptide and 3-O-octyl-sn-glycerol lipid as active ingredients for a topical microbicide formulation targeting Chlamydia trachomatis” (Antimicrob Agents Chemother, 2010)
The source made the active and inactive calls.

Assays:
[1] = system: Chlamydia trachomatis; assay: Antibacterial activity against Chlamydia trachomatis serovar D after 5 mins by MCC assay in presence of simulated human serum albumin; format: functional
Method in brief: (§1)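 C. trachomatis serovar EBs (5 × 10⁶ IFU/ml) diluted in 100% VFS (zinc-free for SFS), 100% SFS or 10% HSA, mixed 1:1 with five 4-fold SPG dilutions (final 60 μM/30 mM top; 50% VFS, 50% SFS, 5% HSA). After 5 or 120 min, diluted 1:40, inoculated onto McCoy monolayers. Inclusions stained with anti-LPS/FITC after 36–48 h. Inhibition versus no-drug control in the same fluid; MCC is complete inhibition.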

[2] = system: Chlamydia trachomatis; assay: Antibacterial activity against Chlamydia trachomatis serovar E after 5 mins by MCC assay in presence of simulated human serum albumin; format: functional; method in brief: as §1
[3] = system: Chlamydia trachomatis; assay: Antibacterial activity against Chlamydia trachomatis serovar L2 after 5 mins by MCC assay in presence of simulated vaginal fluid; format: functional; conditions: serovar L2, 5 min; method in brief: as §1
[4] = system: Chlamydia trachomatis; assay: Antibacterial activity against Chlamydia trachomatis serovar E after 5 mins by MCC assay in presence of simulated vaginal fluid; format: functional; method in brief: as §1
[5] = Cytotoxicity against mouse McCoy cells after 48 hrs at =<30 uM by MCC assay; format: cell-based
Method in brief: (§2)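 Cytotoxicity was tested by running the MCC procedure without inoculum: compound diluted in half with SPG, then diluted 1:40 onto McCoy monolayers and incubated 48 h at 37°C. Read-out by Alamar Blue, MTT and LDH kits. SPG served as negative control and Triton X-100 as positive control. Nontoxic was defined as <10% toxicity in all methods.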

[6] = system: Chlamydia trachomatis; assay: Antibacterial activity against Chlamydia trachomatis serovar E assessed as change in MCC at pH 4 to 8 after 5 mins by MCC assay in presence of sucrose- phosphate-glutamate buffer; format: functional, organism-based
Method in brief: (§3)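 Compounds and EBs were each diluted in SPG at pH 4, 5.5, 7 or 8 and mixed 1:1, so exposure pH was constant. Five 4-fold dilutions were used (top 60 μM peptide, 30 mM lipid). After 5 or 120 min, the mix was diluted 1:40 in pH 7.5 SPG and plated on McCoy cells. Inclusion counts were compared with a no-drug control at the same pH and time.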

[7] = system: Chlamydia trachomatis; assay: Antibacterial activity against Chlamydia trachomatis serovar L2 at => 6.25 mM after 5 mins relative to control; format: functional
[8] = system: Chlamydia trachomatis; assay: Antibacterial activity against Chlamydia trachomatis serovar L2 at 3.13 mM after 120 mins relative to control; format: functional; conditions: serovar L2, 2 h
Method in brief: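 Serovar L2 EBs (5 × 10⁶ IFU/ml in SPG, pH 7.5) mixed 1:1 with ten 2-fold SPG dilutions (final 50 μM top peptide, 25 mM lipid), exposed 5 or 120 min, diluted 1:40, plated on McCoy cells; fixed with methanol after 36–48 h, anti-LPS/FITC stained. Triplicate wells, three fields each, three independent days; percent inhibition versus no-drug control ± SD.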

[9] = system: Chlamydia trachomatis; assay: Antibacterial activity against Chlamydia trachomatis serovar D at 1.88 mM at pH 4 after 5 mins by MCC assay in presence of sucrose- phosphate-glutamate buffer; format: functional, organism-based; conditions: in the assay text read “after 120 mins” for “after 5 mins”; method in brief: as §3
[10] = system: Chlamydia trachomatis; assay: Antibacterial activity against Chlamydia trachomatis serovar D at 1.88 mM at pH 8 after 5 mins by MCC assay in presence of sucrose- phosphate-glutamate buffer; format: functional, organism-based; conditions: in the assay text read “after 120 mins” for “after 5 mins”; method in brief: as §3
[11] = system: Chlamydia trachomatis; assay: Antibacterial activity against Chlamydia trachomatis serovar L2 after 120 mins by MCC assay in presence of simulated seminal fluid; format: functional; conditions: serovar L2, 2 h; method in brief: as §1
[12] = system: Chlamydia trachomatis; assay: Antibacterial activity against Chlamydia trachomatis serovar E after 5 mins by MCC assay in presence of simulated seminal fluid; format: functional; method in brief: as §1
[13] = system: Chlamydia trachomatis; assay: Antibacterial activity against Chlamydia trachomatis serovar D after 120 mins by MCC assay in presence of simulated human serum albumin; format: functional; conditions: 2 h; method in brief: as §1
[14] = system: Chlamydia trachomatis; assay: Antibacterial activity against Chlamydia trachomatis serovar E after 120 mins by MCC assay in presence of simulated human serum albumin; format: functional; conditions: 2 h; method in brief: as §1
[15] = system: Chlamydia trachomatis; assay: Antibacterial activity against Chlamydia trachomatis serovar E assessed as change in MCC at pH 4 to 8 after 120 mins by MCC assay in presence of sucrose- phosphate-glutamate buffer; format: functional, organism-based; method in brief: as §3
[16] = system: Chlamydia trachomatis; assay: Antibacterial activity against Chlamydia trachomatis serovar D after 5 mins by MCC assay in presence of simulated seminal fluid; format: functional; method in brief: as §1
[17] = system: Chlamydia trachomatis; assay: Antibacterial activity against Chlamydia trachomatis serovar D assessed as change in MCC at pH 4 to 8 after 5 mins by MCC assay in presence of sucrose- phosphate-glutamate buffer; format: functional, organism-based; method in brief: as §3
[18] = system: Chlamydia trachomatis; assay: Antibacterial activity against Chlamydia trachomatis serovar D after 5 mins by MCC assay in presence of simulated vaginal fluid; format: functional; method in brief: as §1
[19] = system: Chlamydia trachomatis; assay: Antibacterial activity against Chlamydia trachomatis serovar L2 after 5 mins by MCC assay in presence of simulated human serum albumin; format: functional; conditions: serovar L2, 5 min; method in brief: as §1
[20] = system: Chlamydia trachomatis; assay: Antibacterial activity against Chlamydia trachomatis serovar D assessed as change in MCC at pH 4 to 8 after 120 mins by MCC assay in presence of sucrose- phosphate-glutamate buffer; format: functional, organism-based; method in brief: as §3
[21] = system: Chlamydia trachomatis; assay: Antibacterial activity against Chlamydia trachomatis serovar E after 120 mins by MCC assay in presence of simulated vaginal fluid; format: functional; conditions: 2 h; method in brief: as §1
[22] = system: Chlamydia trachomatis; assay: Antibacterial activity against Chlamydia trachomatis serovar D after 120 mins by MCC assay in presence of simulated seminal fluid; format: functional; conditions: 2 h; method in brief: as §1
[23] = system: Chlamydia trachomatis; assay: Antibacterial activity against Chlamydia trachomatis serovar L2 after 120 mins by MCC assay in presence of simulated vaginal fluid; format: functional; conditions: serovar L2, 2 h; method in brief: as §1
[24] = system: Chlamydia trachomatis; assay: Antibacterial activity against Chlamydia trachomatis serovar D after 120 mins by MCC assay in presence of simulated vaginal fluid; format: functional; conditions: 2 h; method in brief: as §1
[25] = system: Chlamydia trachomatis; assay: Antibacterial activity against Chlamydia trachomatis serovar L2 after 120 mins by MCC assay in presence of simulated human serum albumin; format: functional; conditions: serovar L2, 2 h; method in brief: as §1
[26] = system: Chlamydia trachomatis; assay: Antibacterial activity against Chlamydia trachomatis serovar L2 after 5 mins by MCC assay in presence of simulated seminal fluid; format: functional; conditions: serovar L2, 5 min; method in brief: as §1
[27] = system: Chlamydia trachomatis; assay: Antibacterial activity against Chlamydia trachomatis serovar E after 120 mins by MCC assay in presence of simulated seminal fluid; format: functional; conditions: 2 h; method in brief: as §1
[28] = Cytotoxicity against mouse McCoy cells after 48 hrs at =<30 uM by almar blue assay; format: cell-based; method in brief: as §2
[29] = system: Chlamydia trachomatis; assay: Antibacterial activity against Chlamydia trachomatis serovar D at 1.88 mM at pH 5.5 after 5 mins by MCC assay in presence of sucrose- phosphate-glutamate buffer; format: functional, organism-based; conditions: in the assay text read “after 120 mins” for “after 5 mins”; method in brief: as §3

CCCCCCCCOC[C@H](O)CO
100%: inhibition (INH) [7]
active: Activity [6] | Activity [9] | Activity [10] | Activity [15] | Activity [17] | Activity [20] | Activity [29]
98.2%: inhibition at 3130 µM [8]
7.5 mM: MCC [3] | MCC [4] | MCC [11] | MCC [13] | MCC [14] | MCC [18] | MCC [21] | MCC [22] | MCC [23] | MCC [24] | MCC [25] | MCC [27]
Non-toxic: Activity [5] | Activity [28]
30 mM: MCC [1] | MCC [2] | MCC [12] | MCC [16] | MCC [19] | MCC [26]
